Tests used:
Nitric oxide synthase 3 = biological target: T1, Nitric oxide synthase 3 (Homo sapiens, UniProt P29474); test: Inhibitory activity against human vascular endothelial nitric oxide synthase.
T1 sequence (P29474 whole entry): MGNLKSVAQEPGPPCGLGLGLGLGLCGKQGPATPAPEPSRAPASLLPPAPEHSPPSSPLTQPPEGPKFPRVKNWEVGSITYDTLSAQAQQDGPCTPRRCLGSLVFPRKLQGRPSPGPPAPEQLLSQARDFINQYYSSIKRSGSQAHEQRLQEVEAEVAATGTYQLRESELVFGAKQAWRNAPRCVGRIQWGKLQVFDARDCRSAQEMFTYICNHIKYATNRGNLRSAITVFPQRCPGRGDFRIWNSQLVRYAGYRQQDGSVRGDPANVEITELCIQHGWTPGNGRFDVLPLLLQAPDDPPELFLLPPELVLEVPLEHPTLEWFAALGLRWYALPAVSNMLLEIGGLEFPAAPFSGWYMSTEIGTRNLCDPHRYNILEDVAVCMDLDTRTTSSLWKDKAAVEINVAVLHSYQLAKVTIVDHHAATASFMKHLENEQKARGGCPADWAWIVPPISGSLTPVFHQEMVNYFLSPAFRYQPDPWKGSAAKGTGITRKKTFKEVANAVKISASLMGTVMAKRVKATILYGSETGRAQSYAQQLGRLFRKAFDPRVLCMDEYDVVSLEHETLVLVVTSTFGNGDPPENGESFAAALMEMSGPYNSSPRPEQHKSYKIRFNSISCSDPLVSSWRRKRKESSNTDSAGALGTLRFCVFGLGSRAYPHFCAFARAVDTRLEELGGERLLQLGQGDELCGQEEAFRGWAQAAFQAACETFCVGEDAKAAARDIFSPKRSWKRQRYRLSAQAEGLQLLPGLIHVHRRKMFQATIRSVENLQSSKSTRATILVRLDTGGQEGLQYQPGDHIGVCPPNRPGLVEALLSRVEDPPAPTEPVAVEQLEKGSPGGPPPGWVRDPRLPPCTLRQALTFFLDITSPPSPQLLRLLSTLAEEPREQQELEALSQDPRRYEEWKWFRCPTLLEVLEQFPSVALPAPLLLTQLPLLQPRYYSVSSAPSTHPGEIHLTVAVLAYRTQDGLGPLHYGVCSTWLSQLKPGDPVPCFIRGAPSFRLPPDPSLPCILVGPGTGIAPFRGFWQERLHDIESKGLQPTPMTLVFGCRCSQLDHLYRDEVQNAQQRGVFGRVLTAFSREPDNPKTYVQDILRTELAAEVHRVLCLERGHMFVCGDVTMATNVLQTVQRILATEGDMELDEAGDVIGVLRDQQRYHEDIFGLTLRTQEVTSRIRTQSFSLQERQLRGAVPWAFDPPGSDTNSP
Method in brief: (§1)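 Purified human enzymes were used, with iNOS purified from the DLD-1 colorectal adenocarcinoma line. Percent inhibition was measured at three or more inhibitor concentrations and converted to inhibition constants (Ki).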

[1] = biological target: T2, Nitric oxide synthase, inducible (Homo sapiens, UniProt P35228); test: Percent inhibition of Human inducible Nitric Oxide Synthase (iNOS) at a concentration of 25 uM; settings: at 25 µM
Method in brief: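 Human iNOS purified from the DLD-1 colorectal adenocarcinoma cell line. Percent inhibition of the enzyme was measured with test compound present.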

Nitric oxide synthase 1 [2] = biological target: T3, Nitric oxide synthase 1 (Homo sapiens, UniProt P29475); test: Inhibitory activity against human neuronal nitric oxide synthase in brain (nNOS).; assay type: tissue-based
[3] = biological target: T2, Nitric oxide synthase, inducible; test: Inhibitory activity against human inducible nitric oxide synthase (iNOS).; method in brief: as §1
[4] = biological target: T4, Nitric oxide synthase 3 (Homo sapiens) (UniProt P29474); test: Percent inhibition of human Vascular Endothelial nitric oxide synthase at a concentration of 25 uM; settings: at 25 µM
T4 sequence (whole entry): T1 sequence (P29474 whole entry)

Nitric oxide synthase 1 [5] = biological target: T3, Nitric oxide synthase 1; test: Percent inhibition of human Neuronal nitric oxide synthase in brain (nNOS) at a concentration of 25 uM; assay type: tissue-based; settings: at 25 µM
[6] = Clearance was determined; assay type: ADME, organism-based; settings: in vivo
[7] = Michaelis-Menten constant was determined; assay type: ADME
Method in brief: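 Human nNOS conversion of L-arginine to L-citrulline was measured over a range of arginine with inhibitor at 0, 150 and 300 nM. Velocities were fitted to V = Vmax[S]/{[S] + Km(1 + [I]/Ki)} to give Km.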

[8] = The half life was determined; assay type: ADME
Nitric oxide synthase 1 [9] = biological target: T3, Nitric oxide synthase 1; test: Percent inhibition of human Neuronal nitric oxide synthase at a concentration of 25 uM; settings: at 25 µM

T2 sequence (P35228 whole entry): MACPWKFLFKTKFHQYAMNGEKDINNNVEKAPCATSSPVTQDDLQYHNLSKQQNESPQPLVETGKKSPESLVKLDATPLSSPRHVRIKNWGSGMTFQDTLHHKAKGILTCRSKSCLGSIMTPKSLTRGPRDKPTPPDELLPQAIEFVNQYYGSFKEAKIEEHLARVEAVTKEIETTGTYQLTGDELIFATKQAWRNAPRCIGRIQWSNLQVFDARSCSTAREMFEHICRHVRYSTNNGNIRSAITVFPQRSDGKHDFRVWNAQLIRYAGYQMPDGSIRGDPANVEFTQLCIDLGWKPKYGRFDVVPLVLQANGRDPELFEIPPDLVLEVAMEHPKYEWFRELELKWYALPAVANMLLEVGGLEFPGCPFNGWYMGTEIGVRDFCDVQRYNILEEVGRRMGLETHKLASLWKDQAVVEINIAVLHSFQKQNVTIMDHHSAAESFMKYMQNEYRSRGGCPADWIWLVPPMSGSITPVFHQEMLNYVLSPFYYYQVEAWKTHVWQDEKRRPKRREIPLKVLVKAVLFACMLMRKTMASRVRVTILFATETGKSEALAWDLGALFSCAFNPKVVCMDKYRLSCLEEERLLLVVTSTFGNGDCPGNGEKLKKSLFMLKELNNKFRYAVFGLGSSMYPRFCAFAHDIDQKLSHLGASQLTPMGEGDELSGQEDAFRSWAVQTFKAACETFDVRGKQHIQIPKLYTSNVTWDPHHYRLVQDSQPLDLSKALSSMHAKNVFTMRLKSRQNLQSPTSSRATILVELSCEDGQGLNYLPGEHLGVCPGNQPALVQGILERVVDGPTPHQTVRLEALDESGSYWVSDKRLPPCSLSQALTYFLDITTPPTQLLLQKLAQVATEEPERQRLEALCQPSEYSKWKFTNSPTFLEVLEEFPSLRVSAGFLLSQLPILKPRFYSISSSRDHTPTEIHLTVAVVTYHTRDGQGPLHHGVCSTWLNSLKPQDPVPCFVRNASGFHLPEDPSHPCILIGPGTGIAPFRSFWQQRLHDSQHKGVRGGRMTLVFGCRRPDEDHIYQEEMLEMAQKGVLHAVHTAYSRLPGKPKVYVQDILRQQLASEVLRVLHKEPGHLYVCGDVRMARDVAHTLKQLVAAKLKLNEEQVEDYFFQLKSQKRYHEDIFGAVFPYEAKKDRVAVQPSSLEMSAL
T3 sequence (P29475 whole entry): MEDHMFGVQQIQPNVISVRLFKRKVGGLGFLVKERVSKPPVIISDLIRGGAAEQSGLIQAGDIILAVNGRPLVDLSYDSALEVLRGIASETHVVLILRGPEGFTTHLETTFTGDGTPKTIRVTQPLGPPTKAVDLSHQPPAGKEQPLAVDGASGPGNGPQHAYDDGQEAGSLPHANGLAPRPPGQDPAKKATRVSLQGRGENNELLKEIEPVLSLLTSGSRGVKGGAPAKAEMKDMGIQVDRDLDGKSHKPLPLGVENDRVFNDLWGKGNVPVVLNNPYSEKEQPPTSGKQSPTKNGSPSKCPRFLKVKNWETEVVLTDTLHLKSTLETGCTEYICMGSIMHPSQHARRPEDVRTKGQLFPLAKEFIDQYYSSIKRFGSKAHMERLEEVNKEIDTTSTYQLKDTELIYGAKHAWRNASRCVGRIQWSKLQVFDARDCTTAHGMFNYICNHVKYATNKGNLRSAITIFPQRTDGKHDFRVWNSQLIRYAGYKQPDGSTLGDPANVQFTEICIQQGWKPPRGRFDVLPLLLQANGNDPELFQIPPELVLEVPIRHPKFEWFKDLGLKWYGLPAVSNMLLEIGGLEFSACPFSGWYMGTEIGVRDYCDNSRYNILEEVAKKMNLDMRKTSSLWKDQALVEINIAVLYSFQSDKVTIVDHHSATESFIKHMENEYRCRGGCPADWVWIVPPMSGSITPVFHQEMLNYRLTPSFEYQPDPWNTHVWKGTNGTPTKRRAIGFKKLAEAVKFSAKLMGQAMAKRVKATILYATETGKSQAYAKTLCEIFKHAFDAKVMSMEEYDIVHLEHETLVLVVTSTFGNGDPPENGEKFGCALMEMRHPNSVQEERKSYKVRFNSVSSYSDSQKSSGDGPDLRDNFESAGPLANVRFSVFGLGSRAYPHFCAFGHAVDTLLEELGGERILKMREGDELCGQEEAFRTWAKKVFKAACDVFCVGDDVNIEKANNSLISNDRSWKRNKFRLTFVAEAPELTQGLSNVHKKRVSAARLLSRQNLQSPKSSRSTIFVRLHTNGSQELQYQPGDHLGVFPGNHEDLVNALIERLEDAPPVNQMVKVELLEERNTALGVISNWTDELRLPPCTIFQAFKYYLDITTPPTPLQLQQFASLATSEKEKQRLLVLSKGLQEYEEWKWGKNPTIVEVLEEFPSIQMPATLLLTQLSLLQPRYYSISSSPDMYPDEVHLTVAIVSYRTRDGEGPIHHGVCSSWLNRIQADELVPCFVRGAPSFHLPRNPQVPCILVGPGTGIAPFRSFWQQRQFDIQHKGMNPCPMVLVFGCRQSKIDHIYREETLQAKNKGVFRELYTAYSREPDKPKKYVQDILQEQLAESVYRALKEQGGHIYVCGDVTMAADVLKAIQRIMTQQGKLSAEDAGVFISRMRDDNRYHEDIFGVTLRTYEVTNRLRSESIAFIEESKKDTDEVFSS

| Structure (SMILES) | Ki (Nitric oxide synthase 3) [µM] | inhibition [1] [%] | Ki (Nitric oxide synthase 1 [2]) [µM] | Ki [3] [µM] | also measured |
| --- | --- | --- | --- | --- | --- |
| CSC(=N)Nc1ccc(C(F)(F)F)cc1 | 31 | 0 | 4.6 | – | – |
| CCSC(=N)Nc1ccccc1 | 0.4 | – | 0.12 | 0.87 | – |
| CCSC(=N)Nc1ccc(Cl)cc1 | 0.9 | – | 0.14 | 4.2 | – |
| CCSC(=N)Nc1ccc(C(=O)O)cc1 | – | 0 | 58 | – | inhibition [4]: 14% |
| CCSC(=N)Nc1cccnc1 | 7 | – | – | 23 | – |
| N=C(Nc1ccc(C(F)(F)F)cc1)SCc1ccccc1 | – | 0 | – | – | inhibition [4]: 0%; inhibition (Nitric oxide synthase 1 [5]): 11% |
| CCSC(=N)Nc1ccccc1C(C)C | – | – | 1.1 | – | – |
| CCSC(=N)Nc1ccc(C(C)C)cc1 | – | – | – | 25 | – |
| CCSC(=N)Nc1ccncc1 | 16 | – | 0.8 | 22 | – |
| CC(C)SC(=N)Nc1ccc(C(F)(F)F)cc1 | – | 0 | 29 | – | inhibition [4]: 0% |
| CCSC(=N)Nc1ccccc1C(F)(F)F | 18 | – | – | – | – |
| CCSC(=N)Nc1ccc(C(F)(F)F)cc1.Cl | – | – | – | 37 | Clearance [6]: 93.3 mL/min/kg; Km [7]: 2 µM; half-life ([8]; read-out: T1/2 alpha): 4 min; half-life ([8]; read-out: T1/2 beta): 31 min |
| CCCSC(=N)Nc1ccc(C(F)(F)F)cc1 | – | 4 | 64 | – | inhibition [4]: 0% |
| CSC(=N)Nc1ccc(Cl)cc1 | 2.6 | – | 0.57 | 42 | – |
| CSC(=N)Nc1ccc([N+](=O)[O-])cc1 | 17 | 0 | 3.3 | – | – |
| CCSC(=N)Nc1ccc([N+](=O)[O-])cc1 | 9.1 | – | 0.66 | 54 | – |
| CCSC(=N)Nc1ccccn1 | 17 | – | – | 23 | – |
| CCCCSC(=N)Nc1ccc(C(F)(F)F)cc1 | – | 0 | – | – | inhibition [4]: 0%; inhibition (Nitric oxide synthase 1 [9]): 0% |
| CCOC(=O)c1ccc(NC(=N)SCC)cc1 | – | – | – | 63 | – |
| CCSC(=N)Nc1ccc(OC(F)(F)F)cc1 | 17 | – | 0.7 | 55 | – |

From ChEMBL document CHEMBL1130064, “Substituted N-phenylisothioureas: potent inhibitors of human nitric oxide synthase with neuronal isoform selectivity” (J Med Chem, 1997)
